Tb MetRS inh – blocks T. brucei methionyl-tRNA synthetase activity; inhibition, % at 11.9 µM; 360,000 tested, 0.4% active; purified T. brucei MetRS, ATP depletion, Kinase-Glo luminescence; AID 624268;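 active = inhibition above a per-plate cutoff of the control wells' mean inhibition plus 3 SD, cut at about 5.5% in these data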;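 also: 0% = DMSO wells median and 100% = median of wells with control inhibitor compound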
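System: purified T. brucei MetRS enzyme / Detection: Kinase-Glo luciferase luminescence reporting remaining unconsumed ATP / Medium: HEPES buffer with MgCl2, KCl, DTT, spermine, BSA, pyrophosphatase / Replication: singlicate, one well per compound / Evaluation: percent inhibition relative to median high and low control wells / Schedule: 2 h aminoacylation at 25 °C after 15 min preincubation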
UPR CHOP act – apoptotic UPR (CHOP) activation. CHO-CHOP luciferase reporter, luminescence; percent of tunicamycin response over DMSO baseline. activation, % at 10 µM. AID 449763. 330,000 tested, 0.34% active;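 active = at 10 µM dose, activation of 40% or more, normalized to positive control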;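 also: 100% = tunicamycin at 10 µg/mL and 0% = DMSO alone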
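assay system = CHO CHOP reporter cells | amount = 500 CHO-CHOP cells per well | buffer or medium = F12 with 10% FBS | incubation = 16-18 h cell attachment, then 6 h compound exposure, 37 °C | detection = luminescence read with Steady-Glo | read-out = percent activation relative to tunicamycin control | controls = tunicamycin high control, DMSO low control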
XBP1 UPR activ – adaptive UPR (XBP1) activation; CHO-XBP1 luciferase reporter, IRE1-XBP1 UPR activation, luminescence; percent of tunicamycin response, DMSO as zero; activation, % at 20 µM; 330,000 tested, 0.33% active;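 active = versus positive control, 20 µM dose yields 30% or more activation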;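 also: 100% = tunicamycin at 10 µg/mL and 0% = DMSO only wells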
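Material: IRE1-XBP1 luciferase reporter CHO line / Quantity: one thousand reporter cells per well / Buffer or medium: F12 with 10% serum / Compound: 20 µM single concentration, DMSO 1% / Times: 6 h treatment, 37 °C / Detection: Steady-Glo luciferase glow luminescence, 10 min after reagent addition / Benchmarks: tunicamycin high, DMSO low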
CHOP inhibitor – blocks CHOP induction under ER stress. 220,000 tested, 3.8% active. CHO-K1 CHOP-promoter luciferase, tunicamycin-induced, 15-18 h. inhibition, % at 10 µM;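 active = compounds that reduced the stress-induced luciferase reporter signal by more than about 70% of percent inhibition, limit read from the data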;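 also: 0% = tunicamycin plus vehicle and 100% = wells without tunicamycin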
V-ATPase pH – alters yeast V-ATPase proton transport; 350,000 tested, 0.37% active; S. cerevisiae, pHLuorin cytosolic pH fluorescence; response, % at 10 µM; AID 504577; in the data active = response mostly above about 7.3%, no sharp cut-off; inactive = mostly below about 5.4%; also: actives read high
* = called active by the depositor; nt = no result shown. This is one part of a sample in which hits are shown more often than they occur.

SMILES | Tb MetRS inh | UPR CHOP act | XBP1 UPR activ | CHOP inhibitor | V-ATPase pH
O=C(Nc1ccc(O)c(-c2nc3ccccc3s2)c1)C1=COCCO1 | 0 | 3 | -1 | 36 | 2
CCOc1ccc(Cl)cc1-c1cc(C(=O)NCc2cccc(C(F)(F)F)c2)[nH]n1 | 1 | nt | nt | nt | nt
Cc1ccc2nc(SCC(=O)c3ccc(Cl)s3)[nH]c2c1 | 1 | 2 | 2 | 71* | 1
Cn1c(-c2cccc(Br)c2)cnc1NCc1ccccc1O | 0 | 3 | 5 | nt | 2
CNc1ncnc2c1ncn2[C@H]1C[C@H](OP(=O)(O)O)[C@@H](COP(=O)(O)O)O1 | nt | nt | nt | -8 | nt
O=C(CN1C(=O)S/C(=C\C=C\c2ccccc2)C1=O)Nc1ccc(O)cc1 | 0 | 10 | 0 | 91* | -2
O=C(Cn1nnc(-c2ccccc2Cl)n1)N/N=C/c1ccc2c(c1)OCO2 | -1 | -1 | -1 | 76* | -5
N/C(=N\OC(=O)COc1ccc(Br)cc1Cl)c1ccccn1 | 3 | 0 | 0 | -4 | 22*
CCOC(=O)C1=C(O)C(=O)NC(c2ccccc2)=C(OCC)C1 | 0 | 4 | 1 | 95* | 3
Cc1cc(C)nc(Nc2n[nH]c(-c3ccc(N)cc3)n2)n1 | -1 | -1 | 1 | -17 | 3
O=C(Cn1c2ccccc2c(=O)c2ccccc21)Nc1cccc(F)c1 | 0 | 0 | 2 | 77* | -1
N#CCC(=O)N/N=C/c1cc([N+](=O)[O-])ccc1N1CCCC1 | 0 | 0 | 1 | -2 | 1
C/C(CC(=O)Nc1cccnc1)=N\NC(=O)C(=O)Nc1cccc(C)c1 | 0 | 3 | 2 | 19 | -1
CCC(=O)OCCNc1cc(Sc2nc3ccccc3s2)c2nonc2c1[N+](=O)[O-] | -1 | -9 | -7 | 113* | -3
CC1CCc2cc(F)ccc2N1C(=O)c1cnc2sccn2c1=O (stereo not drawn) | 0 | 0 | -2 | 79* | -1
O=C1NCCNC1c1ccccc1 (stereo not drawn) | 0 | nt | nt | nt | -2
COc1ccc(C2=NC(=O)/C(=C\c3cc(OC)c(OC)c(OC)c3)O2)cc1 | -1 | nt | nt | 89* | -5
COCCN(C(=O)Cc1cccs1)C(C(=O)NCc1ccc(OC)cc1)c1ccc(C(C)C)cc1 (stereo not drawn) | -1 | 0 | -2 | 94* | 1
Fc1ccc(Cn2c(-c3cscn3)nc3ccccc32)c(Cl)c1 | -1 | -1 | 0 | 94* | -1
Cc1csc(NC(=O)CCc2c(C)nc3cc(-c4ccc(Cl)cc4)nn3c2C)n1 | 0 | -1 | 2 | 88* | 3
CNc1ccccc(C(=O)/C=C/c2ccccc2OC)c1=O | 1 | 7 | 0 | 88* | -1
COC(=O)C1(C)NC(c2cccc(C)c2)C2C(=O)N(c3ccccc3)C(=O)C21 (stereo not drawn) | 0 | nt | nt | nt | -2
O=C(O)CCN1C(=O)C2C3CC(C2C1=O)C1C(c2ccccc2)c2sc(=O)[nH]c2SC31 (stereo not drawn) | -1 | -1 | 16 | 6 | 1
O=C(COC(=O)C1CC2C=CC1C2)Nc1ccc2c(c1)OC(F)(F)O2 (stereo not drawn) | -1 | 4 | 1 | 91* | 0
Cc1ccc(Nc2nc(N)c([N+](=O)[O-])c(NCCO)n2)cc1C | -1 | 5 | 5 | 19 | 3
SMILES | Tb MetRS inh | UPR CHOP act | XBP1 UPR activ | CHOP inhibitor | V-ATPase pH
Oc1ccc(-c2cn3c(n2)SCC3)cc1 | 1 | -2 | -2 | 13 | 5
CSCCC(C(=O)Nc1c(C)cccc1C)N1CCN(C/C=C/c2ccccc2)CC1 (stereo not drawn) | 0 | nt | nt | nt | nt
CC(=O)Nc1cc(-c2ccccc2N(C)C)cn2c(-c3cccc(C(F)(F)F)c3)cnc12 | 0 | nt | nt | nt | nt
O=C(NCc1ccc2c(c1)OCO2)c1ccc(C2SCC(=O)N2Cc2ccco2)cc1 (stereo not drawn) | 0 | -1 | 0 | 4 | 4
Nc1cc(OCC(F)(F)F)cc([N+](=O)[O-])c1 | 1 | 0 | 0 | 7 | -2
CCN1CCN(C2=CC3=CC(=C(C#N)C#N)CCC3CC2)CC1 (stereo not drawn) | 0 | nt | nt | 5 | 28*
O=C(c1cc2sccc2n1Cc1ccccc1)N1CCN(c2nc3ccccc3s2)CC1 | 0 | 2 | -4 | 71* | 0
O=C1CCc2cc(S(=O)(=O)N3CCN(c4cccc(C(F)(F)F)c4)CC3)ccc2N1 | -1 | 1 | 2 | 87* | -3
